The source made the active and inactive calls. No cut-off for these calls is given here.
How the values were obtained:
[1] = test system: Human immunodeficiency virus 1; experiment: Antiviral activity against HIV-1 Bal infected in human TZM-bl cells after 24 hrs by luciferase reporter gene assay in presence of 12.5% cervical mucus; assay type: functional, organism-based; details: Human immunodeficiency virus 1, Bal
How it was run: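 TZM-bl cells (5 x 10^4/well), cultured overnight, pretreated first with cervical mucus simulant (12.5% final) and then drug (1 h), then infected with HIV-1 BaL (200 TCID50/ml). After 24 h, cells lysed and luciferase read. IC50 versus drug-free control by nonlinear regression; effect of mucus tested by ANOVA with Bonferroni and t tests.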

[2] = test system: Human immunodeficiency virus 1; experiment: Antiviral activity against HIV-1 subtype D V022819 infected in human MT4 cells assessed as inhibition of viral replication relative to HIV-1 3B; assay type: functional
How it was run: (§1)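 MT-4 cells (3 x 10^4/well) infected with site-directed mutants or recombinant clinical isolates (200 TCID50/well) with drug, cultured 3 to 5 days. Viability read by MTT colorimetric antivirogram assay. IC50 by nonlinear regression; fold change = IC50 for the test isolate / IC50 for wild-type HIV-1 IIIB tested in parallel (mean or median).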

[3] = test system: Human immunodeficiency virus 1; experiment: Antiviral activity against HIV-1 SM058 harboring NNTRI 227L and 106A mutant infected in human MT4 cells assessed as inhibition of viral replication relative to HIV-1 3B; assay type: functional; how it was run: as §1
[4] = Cytotoxicity against human TZM-bl cells after 24 hrs by MTT assay; assay type: cell-based
How it was run: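 Uninfected PM-1 or TZM-bl cells were exposed to drug and viability measured by MTT dye reduction as a percentage of untreated controls. CC50 was derived by nonlinear regression.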

[5] = test system: Human immunodeficiency virus 1; experiment: Antiviral activity against HIV-1 subtype CRF05_DF V022824 harboring NNRTI V106I mutant infected in human MT4 cells assessed as inhibition of viral replication relative to HIV-1 3B; assay type: functional; how it was run: as §1
[6] = test system: Human immunodeficiency virus 1; experiment: Antiviral activity against HIV-1 subtype O V029524 harboring NNRTI A98G, V179E and Y181C mutant infected in human MT4 cells assessed as inhibition of viral replication relative to HIV-1 3B; assay type: functional; how it was run: as §1
[7] = test system: Human immunodeficiency virus 1; experiment: Antiviral activity against HIV-1 subtype H V022828 harboring NNRTI K101Q and V179I mutant infected in human MT4 cells assessed as inhibition of viral replication relative to HIV-1 3B; assay type: functional; how it was run: as §1
[8] = Toxicity against human cervical tissue explants at 1 mM after 24 hrs by MTT assay; details: 1000 µM
How it was run: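 Uninfected ectocervical explants were exposed to drug for 2 or 24 h. Viability was measured by MTT reduction per milligram of tissue relative to unexposed explants, either immediately or after overnight culture. Three or four donors, triplicate.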

[9] = test system: Human immunodeficiency virus 1; experiment: Antiviral activity against HIV-1 Bal infected in human cervical tissue explants assessed as inhibition of dissemination of virus via migratory cells after 2 hrs in presence of 12.5% cervical mucus; assay type: functional, organism-based
How it was run: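 Cervical explants were exposed to HIV-1BaL plus drug for 2 h in cervical mucus simulant or whole semen (final 12.5%), then washed. Migratory cells were cocultured with PM-1 indicator cells and infection read as p24 in coculture supernatant.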

[10] = test system: Human immunodeficiency virus 1; experiment: Antiviral activity against HIV-1 SM007 harboring NNTRI 103N mutant infected in human MT4 cells assessed as inhibition of viral replication relative to HIV-1 3B; assay type: functional; how it was run: as §1
[11] = test system: Human immunodeficiency virus 1; experiment: Antiviral activity against HIV-1 subtype B V022807 infected in human MT4 cells assessed as inhibition of viral replication relative to HIV-1 3B; assay type: functional
How it was run: (§2)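 Recombinant clinical HIV-1 isolates (200 TCID50/well) were tested in MT-4 cells (3 x 10^4/well) over 3–5 days, with an MTT viability read-out. IC50 was fitted by nonlinear regression. Fold change is the isolate IC50 divided by the HIV-1IIIB IC50, tested in parallel.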

[12] = test system: Human immunodeficiency virus 1; experiment: Antiviral activity against HIV-1 SM051 harboring NNTRI 100I and 103N mutant infected in human MT4 cells assessed as inhibition of viral replication relative to HIV-1 3B; assay type: functional; how it was run: as §1
[13] = test system: Human immunodeficiency virus 1; experiment: Antiviral activity against HIV-1 subtype CRF02_AG V022826 infected in human MT4 cells assessed as inhibition of viral replication relative to HIV-1 3B; assay type: functional; how it was run: as §1
[14] = test system: Human immunodeficiency virus 1; experiment: Antiviral activity against HIV-1 Bal infected in human PM1 cells assessed as inhibition of transmission of virus to premissive T cells at 10 uM; assay type: functional; details: Human immunodeficiency virus 1, Bal
How it was run: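 Explants were pretreated with drug for 1 h, then exposed to HIV-1BaL for 2 h with drug present and washed. Cells that migrated out overnight were washed and cocultured with PM-1 cells (4 x 10^4/well) for about 10 days. Transfer was read as p24 by ELISA in coculture supernatant (detection limit 300 pg/ml). Two donors, triplicate.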

[15] = test system: Human immunodeficiency virus 1; experiment: Antiviral activity against HIV-1 SM034 harboring NNTRI 188L mutant infected in human MT4 cells assessed as inhibition of viral replication relative to HIV-1 3B; assay type: functional; how it was run: as §1
[16] = test system: Human immunodeficiency virus 1; experiment: Antiviral activity against HIV-1 subtype CRF02_AG V022825 infected in human MT4 cells assessed as inhibition of viral replication relative to HIV-1 3B; assay type: functional; how it was run: as §1
[17] = test system: Human immunodeficiency virus 1; experiment: Antiviral activity against HIV-1 subtype C V022816 infected in human MT4 cells assessed as inhibition of viral replication relative to HIV-1 3B; assay type: functional; how it was run: as §2
[18] = test system: Human immunodeficiency virus 1; experiment: Antiviral activity against HIV-1 Bal infected in 2 hrs 10000 nM compound pretreated human ectocervical explant tissue assessed as prolonged inhibition of viral infection post compound removal measured after 6 days post compound removal; assay type: functional
How it was run: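 Ectocervical explants were exposed to drug (0.01–10 µM) for 2 or 24 h at 37°C and washed. They received HIV-1BaL (2 h) on day 0, 2, 4 or 6 after drug removal, with no drug present. Read-outs at 10 days post-exposure: explant p24 ELISA, tissue proviral DNA by qPCR, and p24 in migratory cell–PM-1 cocultures. Three donors (2 h) or two donors (24 h), triplicate.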

[19] = test system: Human immunodeficiency virus 1; experiment: Antiviral activity against HIV-1 subtype B V022810 harboring NNRTI A98S andK101R mutant infected in human MT4 cells assessed as inhibition of viral replication relative to HIV-1 3B; assay type: functional; how it was run: as §1
[20] = test system: Human immunodeficiency virus 1; experiment: Antiviral activity against HIV-1 Bal infected in human TZM-bl cells after 24 hrs by luciferase reporter assay; details: Human immunodeficiency virus 1, Bal
[21] = test system: Human immunodeficiency virus 1; experiment: Antiviral activity against HIV-1 subtype CRF01_AE V022821 infected in human MT4 cells assessed as inhibition of viral replication relative to HIV-1 3B; assay type: functional; how it was run: as §2
[22] = test system: Human immunodeficiency virus 1; experiment: Antiviral activity against HIV-1 Bal infected in human TZM-bl cells after 24 hrs by luciferase reporter gene assay in presence of 12.5% whole semen; assay type: functional, organism-based; details: Human immunodeficiency virus 1, Bal
How it was run: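 HIV-1 BaL (200 TCID50/ml) pretreated with whole semen (12.5% final), then added to overnight-cultured TZM-bl cells (5 x 10^4/well) pretreated 1 h with drug. After 24 h, cells lysed and luciferase read. IC50 versus drug-free control by nonlinear regression; effect of semen tested by ANOVA with Bonferroni and t tests.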

[23] = test system: Human immunodeficiency virus 1; experiment: Antiviral activity against HIV-1 subtype C V022831 infected in human MT4 cells assessed as inhibition of viral replication relative to HIV-1 3B; assay type: functional; how it was run: as §1

## Cc1cc(C)c(Nc2ccnc(Nc3ccc(C#N)cc3)n2)c(C)c1 [DAPIVIRINE]
[1]
  IC50: 8.32 nM
  IC90: 41.6 nM
[2]
  Ratio IC50: 1.5
[3]
  Ratio IC50: 8
[4]
  CC50 at 24 h: 20400 nM
[5]
  Ratio IC50: 0.7
[6]
  Ratio IC50: 150
[7]
  Ratio IC50: 1.5
[8]
  Activity: Non-toxic
[9]
  inhibition: Active
[10]
  Ratio IC50: 5
[11]
  Ratio IC50: 1.1
[12]
  Ratio IC50: 2389
[13]
  Ratio IC50: 1
[14]
  inhibition at 10 µM: > 90%
[15]
  Ratio IC50: 47
[16]
  Ratio IC50: 0.8
[17]
  Ratio IC50: 1.8
[18]
  inhibition (INH): 80%
[19]
  Ratio IC50: 1.6
[20]
  IC50: 2.2 nM
[21]
  Ratio IC50: 1.7
[22]
  IC50: 1.75 nM
  IC90: 16.7 nM
[23]
  Ratio IC50: 0.8

From ChEMBL document CHEMBL1671644, “Inhibition of human immunodeficiency virus type 1 infection by the candidate microbicide dapivirine, a nonnucleoside reverse transcriptase inhibitor” (Antimicrob Agents Chemother, 2009)
